{
  "source": "ChEMBL document CHEMBL4406851",
  "about": "“Design, synthesis and biological evaluation of cinnamic acid derivatives with synergetic neuroprotection and angiogenesis effect” (Eur J Med Chem, 2019)",
  "key": {"SH-SY5Y [1]": {"tested_on": "SH-SY5Y", "assay": "Neuroprotective activity against H2O2-induced cell damage in human SH-SY5Y cells assessed as increase in cell viability preincubated for 24 hrs followed by H2O2 addition and measured after 4 hrs by MTT assay", "type": "functional, cell-based", "in_short": "(§1)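 Cells at 3.5×10^4 cells/mL in 96-well plates were grown 24 h (37 °C, 5% CO2). Test agent was added at five concentrations for 24 h, then H2O2 (4.8 mM stock) to model and drug wells. After PBS washes, MTT (5 mg/mL) was added for 4 h, formazan was dissolved in DMSO and OD was read at 550 nm. Proliferation rate = (drug − injury OD)/(control − injury OD). EC50 came from a formula using maximum concentration and summed, maximal and minimal rates.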"}, "[2]": {"assay": "Neuroprotective activity against H2O2-induced cell damage in human HBMEC2 cells assessed as increase in cell viability preincubated for 24 hrs followed by H2O2 addition and measured after 4 hrs by MTT assay", "type": "functional, cell-based", "conditions": "HBMEC-2", "in_short": "as §1"}, "SH-SY5Y [3]": {"tested_on": "SH-SY5Y", "assay": "Protection against H2O2-induced apoptosis in human SH-SY5Y cells assessed as reduction in cell shrinkage at 1.56 to 6.25 uM preincubated for 24 hrs followed by H2O2 addition measured after 4 hrs by Giemsa staining based inverted phase contrast microscopic analysis", "type": "functional", "in_short": "(§2)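 Cells at 3.5×10^4 cells/mL in 24-well plates were pretreated 24 h with compound at three concentrations, then H2O2 (4.8 mM stock) for 4 h. After PBS washes, cells were fixed in 4% paraformaldehyde/70% cold ethanol for 10 min. Staining was 6% Giemsa or DAPI for 5 min in the dark. Random fields were photographed at 200× by microscope, alongside control and model groups.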"}, "SH-SY5Y [4]": {"tested_on": "SH-SY5Y", "assay": "Protection against H2O2-induced apoptosis in human SH-SY5Y cells assessed as reduction in cell disruption at 1.56 to 6.25 uM preincubated for 24 hrs followed by H2O2 addition measured after 4 hrs by Giemsa staining based inverted phase contrast microscopic analysis", "type": "functional", "in_short": "as §2"}, "SH-SY5Y [5]": {"tested_on": "SH-SY5Y", "assay": "Protection against H2O2-induced apoptosis in human SH-SY5Y cells assessed as decrease in nuclear fragmentation preincubated for 24 hrs followed by H2O2 addition measured after 4 hrs by DAPI staining based inverted phase contrast microscopic analysis", "type": "functional, cell-based", "in_short": "as §2"}, "[6]": {"assay": "Inhibition of H2O2-induced apoptosis in human HBMEC2 cells assessed as necrotic cells at 1.56 uM preincubated for 24 hrs followed by H2O2 addition measured after 4 hrs by Annexin V-FITC/propidium iodide staining based flow cytometry (reference value: 0.4 %)", "type": "functional, HBMEC-2", "design": "scale not given: the % may be the effect or the level left", "in_short": "(§3)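 Cells were seeded at 3.5×10^4 cells/mL in 6-well plates at 37 °C, 5% CO2. Compound was added at three concentrations for 24 h, then H2O2 (4.8 mM stock solution) to model and drug wells for 4 h. Cells were collected, washed in cold PBS and resuspended in annexin-binding buffer. Staining was annexin V-FITC 10 min, then PI 5 min, in the dark, followed by flow cytometry with quadrant gating.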"}, "[7]": {"assay": "Inhibition of H2O2-induced apoptosis in human HBMEC2 cells assessed as late apoptotic cells at 1.56 uM preincubated for 24 hrs followed by H2O2 addition measured after 4 hrs by Annexin V-FITC/propidium iodide staining based flow cytometry (reference value: 29.4 %)", "type": "functional, HBMEC-2", "design": "scale not given: the % may be the effect or the level left", "in_short": "as §3"}, "[8]": {"assay": "Inhibition of H2O2-induced apoptosis in human HBMEC2 cells assessed as normal cells at 1.56 uM preincubated for 24 hrs followed by H2O2 addition measured after 4 hrs by Annexin V-FITC/propidium iodide staining based flow cytometry (reference value: 62.1 %)", "type": "functional, HBMEC-2", "design": "scale not given: the % may be the effect or the level left", "in_short": "as §3"}, "[9]": {"assay": "Inhibition of H2O2-induced apoptosis in human HBMEC2 cells assessed as early apoptotic cells at 1.56 uM preincubated for 24 hrs followed by H2O2 addition measured after 4 hrs by Annexin V-FITC/propidium iodide staining based flow cytometry (reference value: 8.1 %)", "type": "functional, HBMEC-2", "design": "scale not given: the % may be the effect or the level left", "in_short": "as §3"}, "[10]": {"assay": "Inhibition of H2O2-induced apoptosis in human HBMEC2 cells assessed as necrotic cells at 3.13 uM preincubated for 24 hrs followed by H2O2 addition measured after 4 hrs by Annexin V-FITC/propidium iodide staining based flow cytometry (reference value: 0.4 %)", "type": "functional, HBMEC-2", "design": "scale not given: the % may be the effect or the level left", "in_short": "as §3"}, "[11]": {"assay": "Inhibition of H2O2-induced apoptosis in human HBMEC2 cells assessed as late apoptotic cells at 3.13 uM preincubated for 24 hrs followed by H2O2 addition measured after 4 hrs by Annexin V-FITC/propidium iodide staining based flow cytometry (reference value: 29.4 %)", "type": "functional, HBMEC-2", "design": "scale not given: the % may be the effect or the level left", "in_short": "as §3"}, "[12]": {"assay": "Inhibition of H2O2-induced apoptosis in human HBMEC2 cells assessed as early apoptotic cells at 3.13 uM preincubated for 24 hrs followed by H2O2 addition measured after 4 hrs by Annexin V-FITC/propidium iodide staining based flow cytometry (reference value: 8.1 %)", "type": "functional, HBMEC-2", "design": "scale not given: the % may be the effect or the level left", "in_short": "as §3"}, "[13]": {"assay": "Inhibition of H2O2-induced apoptosis in human HBMEC2 cells assessed as early apoptotic cells at 6.25 uM preincubated for 24 hrs followed by H2O2 addition measured after 4 hrs by Annexin V-FITC/propidium iodide staining based flow cytometry (reference value: 8.1 %)", "type": "functional, HBMEC-2", "design": "scale not given: the % may be the effect or the level left", "in_short": "as §3"}, "SH-SY5Y [14]": {"tested_on": "SH-SY5Y", "assay": "Inhibition of H2O2-induced apoptosis in human SH-SY5Y cells assessed as late apoptotic cells at 3.13 uM preincubated for 24 hrs followed by H2O2 addition measured after 4 hrs by Annexin V-FITC/propidium iodide staining based flow cytometry (reference value: 26.5 %)", "type": "functional", "design": "scale not given: the % may be the effect or the level left", "in_short": "as §3"}, "SH-SY5Y [15]": {"tested_on": "SH-SY5Y", "assay": "Inhibition of H2O2-induced apoptosis in human SH-SY5Y cells assessed as necrotic cells at 6.25 uM preincubated for 24 hrs followed by H2O2 addition measured after 4 hrs by Annexin V-FITC/propidium iodide staining based flow cytometry (reference value: 0.9 %)", "type": "functional", "design": "scale not given: the % may be the effect or the level left", "in_short": "as §3"}, "SH-SY5Y [16]": {"tested_on": "SH-SY5Y", "assay": "Inhibition of H2O2-induced apoptosis in human SH-SY5Y cells assessed as late apoptotic cells at 6.25 uM preincubated for 24 hrs followed by H2O2 addition measured after 4 hrs by Annexin V-FITC/propidium iodide staining based flow cytometry (reference value: 26.5 %)", "type": "functional", "design": "scale not given: the % may be the effect or the level left", "in_short": "as §3"}, "SH-SY5Y [17]": {"tested_on": "SH-SY5Y", "assay": "Inhibition of H2O2-induced apoptosis in human SH-SY5Y cells assessed as normal cells at 6.25 uM preincubated for 24 hrs followed by H2O2 addition measured after 4 hrs by Annexin V-FITC/propidium iodide staining based flow cytometry (reference value: 67.2 %)", "type": "functional", "design": "scale not given: the % may be the effect or the level left", "in_short": "as §3"}, "SH-SY5Y [18]": {"tested_on": "SH-SY5Y", "assay": "Inhibition of H2O2-induced apoptosis in human SH-SY5Y cells assessed as early apoptotic cells at 6.25 uM preincubated for 24 hrs followed by H2O2 addition measured after 4 hrs by Annexin V-FITC/propidium iodide staining based flow cytometry (reference value: 5.4 %)", "type": "functional", "design": "scale not given: the % may be the effect or the level left", "in_short": "as §3"}, "SH-SY5Y [19]": {"tested_on": "SH-SY5Y", "assay": "Protection against H2O2-induced mitochondrial dysfunction in human SH-SY5Y cells assessed as recovery of mitochondrial membrane potential at 1.56 to 6.25 uM preincubated for 24 hrs followed by H202 addition measured after 4 hrs by Rh123 staining based inverted light microscopic analysis", "type": "functional, cell-based", "in_short": "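Cells in 96-well plates (3.5×10^4 cells/mL) were grown 24 h. They were pretreated 24 h with compound at three concentrations, then exposed to H2O2 (4.8 mM stock) for 4 h. Medium was removed and Rh123 added for 30 min at 37 °C. Cells were washed twice in cold PBS and examined immediately under an inverted microscope for green fluorescence.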"}, "HBMEC-2": {"tested_on": "HBMEC-2", "assay": "Inhibition of H2O2-induced apoptosis in human HBMEC2 cells preincubated for 24 hrs followed by H2O2 addition measured after 4 hrs by Annexin V-FITC/propidium iodide staining based flow cytometry", "type": "functional, cell-based", "in_short": "as §3"}, "SH-SY5Y [20]": {"tested_on": "SH-SY5Y", "assay": "Inhibition of H2O2-induced apoptosis in human SH-SY5Y cells preincubated for 24 hrs followed by H2O2 addition measured after 4 hrs by Annexin V-FITC/propidium iodide staining based flow cytometry", "type": "functional, cell-based", "in_short": "as §3"}},
  "note": "Active and inactive are the calls of the source. The rule behind the calls is not given here.",
  "data": [
    {"smiles": "COc1cc(CNC(=O)/C=C/c2cc(OC)c(OC)cc2OC)ccc1O", "values": [
      {"measurement": "EC50", "setting": "SH-SY5Y [1]", "result": 2.41, "unit": "µM"},
      {"measurement": "EC50", "setting": "[2]", "result": 3.26, "unit": "µM"},
      {"measurement": "Activity", "setting": "SH-SY5Y [3]", "result": "Active"},
      {"measurement": "Activity", "setting": "SH-SY5Y [4]", "result": "Active"},
      {"measurement": "Activity", "setting": "SH-SY5Y [5]", "result": "Dose-dependent effect"},
      {"measurement": "Activity", "setting": "[6]", "result": 1, "unit": "%"},
      {"measurement": "Activity", "setting": "[7]", "result": 19.3, "unit": "%"},
      {"measurement": "Activity", "setting": "[8]", "result": 70.6, "unit": "%"},
      {"measurement": "Activity", "setting": "[9]", "result": 9.1, "unit": "%"},
      {"measurement": "Activity", "setting": "[10]", "result": 0.1, "unit": "%"},
      {"measurement": "Activity", "setting": "[11]", "result": 10.5, "unit": "%"},
      {"measurement": "Activity", "setting": "[12]", "result": 8.9, "unit": "%"},
      {"measurement": "Activity", "setting": "[13]", "result": 8.3, "unit": "%"},
      {"measurement": "Activity", "setting": "SH-SY5Y [14]", "result": 21, "unit": "%"},
      {"measurement": "Activity", "setting": "SH-SY5Y [15]", "result": 1.1, "unit": "%"},
      {"measurement": "Activity", "setting": "SH-SY5Y [16]", "result": 14, "unit": "%"},
      {"measurement": "Activity", "setting": "SH-SY5Y [17]", "result": 82.3, "unit": "%"},
      {"measurement": "Activity", "setting": "SH-SY5Y [18]", "result": 2.6, "unit": "%"},
      {"measurement": "Activity", "setting": "SH-SY5Y [19]", "result": "Active"},
      {"measurement": "inhibition", "setting": "HBMEC-2", "result": "Dose-dependent effect"},
      {"measurement": "inhibition", "setting": "SH-SY5Y [20]", "result": "Dose-dependent effect"}
    ]}
  ]
}
